Experimental data taken from ChEMBL document CHEMBL1833887, “Synthesis and evaluation of 7-substituted 4-aminoquinoline analogues for antimalarial activity” (J Med Chem, 2011).
Values after ≈ are worked out from the molar mass of the structure shown.

Key:
[1] = Solubility of the compound at pH 7.4 after 18 hrs by UV spectroscopic analysis; assay type: physicochemical; conditions: buffer
In short: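 Kinetic solubility. A 10 mM stock is diluted 1:100 into PBS pH 7.4 and incubated 18 h at room temperature, then filtered; the filtrate is mixed 1:1 with 1-propanol. UV spectrum (250–500 nm) compared by AUC with a 1-propanol/PBS reference. Single experiment in triplicate.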

[2] = Permeability of the compound at pH 7.4 after 30 mins by PAMPA; assay type: ADME; conditions: read-out: permeability
In short: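 PAMPA at pH 7.4. A 10 mM DMSO stock is diluted into system solution buffer; its UV spectrum serves as reference. Membrane painted with GIT lipid, acceptor chamber holds acceptor solution buffer. Sandwich stirred for 30 min, aqueous boundary layer set to 40. Donor and acceptor UV spectra read at 250–500 nm. Permeability coefficient from the AUCs of reference, donor and acceptor. Single experiment in triplicate.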

[3] = Dissociation constant, pKa of the compound; assay type: physicochemical
Plasmodium falciparum [4] = assay: Antimalarial activity against chloroquine-sensitive Plasmodium falciparum 3D7 infected in human erythrocytes assessed as reduction in parasitemia after 72 hrs by spectrophotometry; assay type: functional, organism-based; conditions: 3D7, 72 h
Plasmodium falciparum [5] = assay: Antimalarial activity against chloroquine-resistant Plasmodium falciparum K1 infected in human erythrocytes assessed as reduction in parasitemia after 72 hrs by spectrophotometry; assay type: functional, organism-based; conditions: K1, 72 h
Plasmodium falciparum [6] = assay: Ratio of EC50 for chloroquine-resistant Plasmodium falciparum K1 infected in human erythrocytes to EC50 for chloroquine-sensitive Plasmodium falciparum 3D7 infected in human erythrocytes; assay type: functional
HepG2 = assay: Cytotoxicity against human HepG2 cells assessed as intracellular ATP level after 72 hrs by Celltiter-Glo luminescent assay; assay type: cell-based; conditions: HepG2, 72 h
[7] = Ratio of EC50 for human HepG2 cells to EC50 for Plasmodium falciparum 3D7 infected in human erythrocytes
[8] = Ratio of EC50 for human HepG2 cells to EC50 for Plasmodium falciparum K1 infected in human erythrocytes

SMILES | solubility at 18 h [1] | Papp at 0.5 h [2] | pKa [3] | EC50 (Plasmodium falciparum [4]) | EC50 (Plasmodium falciparum [5]) | Ratio EC50 (Plasmodium falciparum [6]) | EC50 (HepG2) | Ratio EC50 [7] | Ratio EC50 [8]
CC(C)(C)c1ccc(Oc2ccc3c(NCCCNCc4ccc5c(c4)OCO5)ccnc3c2)cc1 | 14.5 µM (≈ 7.01 µg/mL) | 317 ×10⁻⁶ cm/s | 9.28 | 137 nM | 2450 nM | 17.9 | 900 nM | 7 | 0.4
COc1ccc(Oc2ccc3c(NCCCNCc4cc(F)ccc4OC)ccnc3c2)cc1 | 14.5 µM (≈ 6.69 µg/mL) | 317 ×10⁻⁶ cm/s | 9.28 | 54 nM | 660 nM | 12.2 | 7000 nM | 129 | 11
COc1ccc(F)cc1CNCCCNc1ccnc2cc(Cc3ccc(F)cc3Cl)ccc12 | 4.2 µM (≈ 2.02 µg/mL) | 23 ×10⁻⁶ cm/s | 9.47 | 208 nM | 1110 nM | 5.4 | 2460 nM | 11.8 | 2.2
Fc1ccc(Cc2ccc3c(NCCCNCc4ccco4)ccnc3c2)cc1 | 4.2 µM (≈ 1.64 µg/mL) | 23 ×10⁻⁶ cm/s | 9.47 | 57 nM | 1660 nM | 28.9 | 5600 nM | 97.5 | 3.4
COc1ccc(F)cc1CNCCCNc1ccnc2cc(Oc3ccc(C(C)(C)C)cc3)ccc12 | 14.5 µM (≈ 7.07 µg/mL) | 317 ×10⁻⁶ cm/s | 9.28 | 106 nM | 2780 nM | 26.2 | 7200 nM | 68 | 3
c1ccc(Cc2ccc3c(NCCCNCc4ccco4)ccnc3c2)cc1 | 4.2 µM (≈ 1.56 µg/mL) | 23 ×10⁻⁶ cm/s | 9.47 | 40 nM | 3550 nM | 89.9 | 16000 nM | 405.1 | 4.5
FC(F)(F)c1ccc(-c2ccc3c(NCCCNCc4ccco4)ccnc3c2)cc1 | 32 µM (≈ 13.6 µg/mL) | 237 ×10⁻⁶ cm/s | 9.47 | 20 nM | 223 nM | 11 | 3470 nM | 171 | 15.5
Fc1ccc(Cc2ccc3c(NCCCNCc4ccc5c(c4)OCO5)ccnc3c2)c(Cl)c1 | 4.2 µM (≈ 2.01 µg/mL) | 23 ×10⁻⁶ cm/s | 9.47 | 27 nM | 953 nM | 35.9 | 16000 nM | 603.8 | 16.8
CN(C)c1cccc(Oc2ccc3c(NCCCNCc4ccc5c(c4)OCO5)ccnc3c2)c1 | 14.5 µM (≈ 6.82 µg/mL) | 317 ×10⁻⁶ cm/s | 9.28 | 1360 nM | 3930 nM | 2.9 | 16000 nM | 12 | 4
COc1cccc(CNCCCNc2ccnc3cc(Oc4ccc(C(C)(C)C)cc4)ccc23)c1O | 14.5 µM (≈ 7.04 µg/mL) | 317 ×10⁻⁶ cm/s | 9.28 | 54 nM | 249 nM | 4.6 | 1500 nM | 28 | 6
COc1ccc(F)cc1CNCCCNc1ccnc2cc(CCc3ccccc3)ccc12 | 4.2 µM (≈ 1.86 µg/mL) | 23 ×10⁻⁶ cm/s | 9.47 | 132 nM | 2140 nM | 16.2 | 4240 nM | 32.1 | 2
CC(C)CCc1ccc2c(NCCCNCc3ccc4c(c3)OCO4)ccnc2c1 | 4.2 µM (≈ 1.7 µg/mL) | 23 ×10⁻⁶ cm/s | 9.47 | 27 nM | 206 nM | 7.6 | 2800 nM | 103.1 | 13.5
CCC(CC)c1ccc2c(NCCCNCc3cc(F)ccc3OC)ccnc2c1 | 4.2 µM (≈ 1.72 µg/mL) | 23 ×10⁻⁶ cm/s | 9.47 | 40 nM | 1930 nM | 48 | 7860 nM | 194.9 | 4.1
COc1ccc(Oc2ccc3c(NCCCNCc4ccco4)ccnc3c2)cc1 | 14.5 µM (≈ 5.85 µg/mL) | 317 ×10⁻⁶ cm/s | 9.28 | 4 nM | 20 nM | 5.6 | 5300 nM | 1479 | 265
c1ccc(Oc2ccc3c(NCCCNCc4ccco4)ccnc3c2)cc1 | 14.5 µM (≈ 5.42 µg/mL) | 317 ×10⁻⁶ cm/s | 9.28 | 314 nM | 5970 nM | 19 | 15200 nM | 48 | 3
Clc1ccc(Oc2ccc3c(NCCCNCc4ccc5c(c4)OCO5)ccnc3c2)cc1 | 14.5 µM (≈ 6.7 µg/mL) | 317 ×10⁻⁶ cm/s | 9.28 | 38 nM | 320 nM | 8.4 | 7200 nM | 189 | 22
N#Cc1ccc(Cc2ccc3c(NCCCNCc4ccc5c(c4)OCO5)ccnc3c2)cc1 | 4.2 µM (≈ 1.89 µg/mL) | 23 ×10⁻⁶ cm/s | 9.47 | 23 nM | 3070 nM | 136.4 | 6080 nM | 270.2 | 2
COc1cccc(CNCCCNc2ccnc3cc(-c4ccc(C(F)(F)F)cc4)ccc23)c1O | 32 µM (≈ 15.4 µg/mL) | 237 ×10⁻⁶ cm/s | 9.47 | 13 nM | 24 nM | 1.8 | 2210 nM | 166.2 | 91
CC(C)Cc1ccc2c(NCCCNCc3ccc4c(c3)OCO4)ccnc2c1 | 4.2 µM (≈ 1.64 µg/mL) | 23 ×10⁻⁶ cm/s | 9.47 | 66 nM | 1810 nM | 27.7 | 2380 nM | 36.3 | 1.3
N#Cc1ccc(Cc2ccc3c(NCCCNCc4ccco4)ccnc3c2)cc1 | 4.2 µM (≈ 1.67 µg/mL) | 23 ×10⁻⁶ cm/s | 9.47 | 39 nM | 382 nM | 9.7 | 7910 nM | 201.9 | 20.7
COc1cccc(CNCCCNc2ccnc3cc(-c4ccccc4)ccc23)c1O | 32 µM (≈ 13.2 µg/mL) | 237 ×10⁻⁶ cm/s | 9.47 | 9 nM | 1940 nM | 212.7 | 3210 nM | 353 | 1.7
COc1ccc(-c2ccc3c(NCCCNCc4cccc(OC)c4O)ccnc3c2)cc1 | 32 µM (≈ 14.2 µg/mL) | 237 ×10⁻⁶ cm/s | 9.47 | 13 nM | 78 nM | 6 | 1600 nM | 122.9 | 20.6
COc1cccc(CNCCCNc2ccnc3cc(-c4cccc5ccccc45)ccc23)c1O | 32 µM (≈ 14.8 µg/mL) | 237 ×10⁻⁶ cm/s | 9.47 | 33 nM | 1120 nM | 33.9 | 2520 nM | 76.3 | 2.3
